System: Mus musculus
Assay: Antiinflammatory activity in mouse assessed as inhibition of carrageenan-induced increase in paw volume at 100 mg/kg, ip administered 1 hr prior to carrageenan challenge measured after 3 hrs relative to control
Type: functional
Conditions: route intraperitoneal
Outline: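 Mice were fasted 2 h and placed in groups of five. Controls received saline i.p. Phenylbutazone was given at 100 mg/kg i.p., curcumin at 200 mg/kg i.p., and derivatives at 200 mg/kg. After 1 h, 0.1 mL of 1% carrageenan in saline was injected subplantar into the right hind paw. Paw volume was followed by plethysmometer for 3 h, and % inhibition was calculated as (Vc − Vt)/Vc × 100.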

Compound: CCCCC1C(=O)N(c2ccccc2)N(c2ccccc2)C1=O [PHENYLBUTAZONE]
- inhibition in vivo at 100 mg/kg: 70.9%
